RGS4 block = inhibitors of human RGS4. HEK293 M3R/RGS4 inducible, Fluo-4 calcium flux; hits give high values; triggered by carbachol at its EC20. P49798. B-score at 10 µM. 310,000 tested, 0.45% active. AID 463165;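 active = B-score, a plate-corrected calcium signal, over three deviations above library mean, with baseline fluorescence within five deviations of library mean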;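 also: RGS4 expression induced by doxycycline in cells with stable M3 receptor; B-score is computed from the integrated fluorescence ratio over baseline after carbachol; higher B-score means a larger calcium signal and so more RGS4 inhibition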
Target sequence (P49798 whole entry, looked up): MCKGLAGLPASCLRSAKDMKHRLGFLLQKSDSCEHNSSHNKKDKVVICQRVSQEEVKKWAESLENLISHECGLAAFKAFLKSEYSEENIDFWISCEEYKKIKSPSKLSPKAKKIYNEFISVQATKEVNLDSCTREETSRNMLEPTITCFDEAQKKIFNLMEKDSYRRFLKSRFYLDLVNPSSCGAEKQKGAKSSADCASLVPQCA
MrgX1 agonist = activates human MrgX1 receptor signaling; Q96LB2; B-score at 10 µM; MrgX1-HEK293 cells, Fluo-4 calcium fluorescence, agonist mode; hits give high values; AID 588627; 310,000 tested, 0.44% active;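 active = calcium response B-score plate-corrected fluorescence ratio at least 3 library SD, with starting fluorescence B-score inside 5 SD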
Target sequence (Q96LB2 whole entry, looked up): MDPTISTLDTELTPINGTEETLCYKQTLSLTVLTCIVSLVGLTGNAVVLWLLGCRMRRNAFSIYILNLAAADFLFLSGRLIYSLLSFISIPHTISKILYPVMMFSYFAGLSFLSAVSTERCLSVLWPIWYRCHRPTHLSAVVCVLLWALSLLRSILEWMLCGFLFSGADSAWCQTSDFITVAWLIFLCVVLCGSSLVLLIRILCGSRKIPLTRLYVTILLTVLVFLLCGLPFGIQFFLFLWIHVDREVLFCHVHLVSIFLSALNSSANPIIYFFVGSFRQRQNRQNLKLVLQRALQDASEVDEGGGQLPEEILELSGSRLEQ
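Material: MrgX1-expressing HEK293 cells; input: 15,000 cells per well; doses: test compound given as first of three sequential additions; schedule: overnight plating before 1 h dye loading; technique: Fluo-4 NW calcium-flux fluorescence, kinetic read; evaluation: baseline-normalised fluorescence change ratio, B-scored; control set: plate-wise positive and negative controls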
MrgX1 antagonist = blocks BAM8-22 activation of human MrgX1 receptor; B-score at 10 µM; AID 588676; 310,000 tested, 1.3% active; Q96LB2; MRGX1-HEK293 calcium flux, Fluo-4, BAM8-22 antagonism; hits give low values;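 active = calcium-response B-score plate-corrected more than 3 library SD below zero, starting fluorescence within 5 deviations, no agonist response on first addition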;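 also: peak minus trough fluorescence over baseline after final BAM8-22 challenge near maximal dose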
Cl transport mod = modulators of human KCC2 chloride dependent transport; Q9H2X9; KCC2 cells, thallium flux FluoZin-2 fluorescence; B-score of Tl+ flux slope (higher = more flux/activation; lower = inhibition) at 10 µM; 190,000 tested, 2.2% active; AID 1456;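 active = thallium flux slope and its plate-corrected score both differing from the plate sample mean at a set confidence after two filtering rounds, in either direction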;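 also: slope of fluorescence scaled to starting intensity during 10 to 20 s after thallium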
RGS4 pot = RGS4 potentiation or activation. AID 463111. HEK293 M3R/inducible RGS4, carbachol calcium flux Fluo4; hits give low values. 310,000 tested, 0.92% active. B-score at 10 µM;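 active = B-score of the integrated calcium signal more than 4 SD below the library mean, with starting fluorescence not abnormally high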;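 also: negative B-score means reduced calcium response which marks RGS4 activation or potentiation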
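Test system: HEK293 cells with stable M3R and inducible RGS4; also added: carbachol at ECmax as muscarinic agonist stimulus; schedule: dye loading 30 min 37 °C, buffer rest 30 min RT; technique: kinetic calcium fluorescence imaging with Fluo4-AM dye, 2 µM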
MrgX1 PAM = human MrgX1 positive allosteric modulation, primary screen. Q96LB2. 310,000 tested, 0.63% active. B-score at 10 µM. MrgX1-HEK293, Fluo-4 calcium flux, FDSS; hits give high values. AID 588675;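 active = plate-corrected calcium response at least 3 library SD above typical, normal starting fluorescence, not activating the receptor alone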;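 also: compound read alongside a low EC10 to EC30 dose of BAM8-22 agonist; peak minus trough fluorescence over baseline measured at the second addition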
RGS4 inh valid = validation of RGS4 inhibitors; shares compounds with RGS4 block; HEK293 M3R/RGS4, carbachol calcium Fluo-4 fluorescence; carbachol added at its EC20; 0 = buffer wells, 100 = carbachol control; calcium response, % at 10 µM; 1,700 tested, 65% active;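 active = duplicate-averaged calcium response above the buffer-only control mean plus 5 SD of those controls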;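 also: integrated fluorescence ratio F max minus min over baseline F0; higher response in RGS4-induced cells means RGS4 inhibition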
RGS4 uninduced = non-induced cell nonspecific activity of RGS4 inhibitors; activity (percent), % at 10 µM; AID 493000; 1,900 tested, 20% active; shares compounds with RGS4 block; HEK293 M3R non-induced, carbachol calcium Fluo-4; submaximal (EC20) carbachol stimulus; buffer wells 0%, carbachol control wells 100%; call rule not given here;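 also: RGS4 induction absent so cells express M3R without RGS4; higher means more calcium signal and flags a non-specific hit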
M3R basal Ca ctr = second RGS4 inhibitor counter-screen in uninduced cells lacking carbachol. shares compounds with RGS4 block. HEK293 M3R/RGS4 non-induced, Fluo-4 calcium, no carbachol; normalised: buffer wells 0%, carbachol wells 100%. calcium response (agonist-mode artifact), % at 10 µM. 1,900 tested, 22% active;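 active = duplicate-averaged calcium rise in uninduced cells above buffer wells' mean plus 5 SD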
* marks the source's active call; other numbers are inactive results; i = inactive; . = not tested or not shown. Hits are enriched below; roughly 4.7% of the tested compounds scored in any of these assays.

SMILES | RGS4 block | MrgX1 agonist | MrgX1 antagonist | Cl transport mod | RGS4 pot | MrgX1 PAM | RGS4 inh valid | RGS4 uninduced | M3R basal Ca ctr
Cc1ccc2c(C(=O)CN3CCOCC3)c(C)[nH]c2c1 | i | i | i | 0.47 | i | i | . | . | .
COC(=O)c1cc(=O)n(Cc2ccco2)c(=Nc2ccc(F)c(Cl)c2)s1 | i | i | i | . | i | i | . | i | i
O=C1C(=Nc2cccc(Cl)c2)CC(c2ccc(Cl)cc2)N1c1cccc(Cl)c1 (centres undefined) | i | i | i | -0.31 | i | i | . | . | .
CCOC(=O)N1CCN(Cc2cn[nH]c2-c2ccc(-c3ccccc3)cc2)CC1 | 6.4* | i | i | 1.1 | i | i | 5.5%* | i | i
N#Cc1c(-c2ccccc2)c(-c2ccccc2)nn(CC(=O)NNC(=O)Nc2ccc(Cl)cc2)c1=O | i | i | i | -1.5 | i | i | . | i | i
Cn1c(CNC(=O)CNC(=O)c2ccc(F)cc2)cc(=O)n(C)c1=O | i | i | i | . | i | i | . | . | .
COc1ccccc1OCC(=O)N/N=C1\CCCCc2ccccc21 | i | i | i | -2.6 | i | i | . | . | .
CCOC(=O)COc1ccccc1/C=C\[N+](=O)[O-] | 19* | i | i | 0.59 | i | i | 70%* | i | 11%*
Nc1nc(Nc2cccc(Cl)c2)nc(NCc2ccco2)c1[N+](=O)[O-] | 17* | i | i | 1.6 | i | i | 11%* | i | i
CC(=O)c1ccc(NC(=O)CC2Nc3cccc4cccc(c34)NC2=O)cc1 (centres undefined) | i | i | i | -1.3 | i | i | . | . | .
Cc1c(C(=O)NCCN2CCOCC2)oc2ccc(Br)cc12 | i | i | i | . | i | i | . | . | .
O=C(Nc1nc(-c2ccccc2)c(-c2ccccc2)o1)c1ccc(F)cc1 | i | i | i | . | i | i | . | . | .
CC1(C)CC(=O)C(=Cc2cn(-c3ccccc3)nc2-c2ccccc2)C(=O)C1 | i | i | i | . | i | i | i | i | i
O=C(/C=C/c1cccc(F)c1)Nc1ccc(S(=O)(=O)Nc2ncccn2)cc1 | 5.1* | i | i | -0.084 | i | i | 7.0%* | i | i
COc1ccc(OC)c(/C=C/c2[nH]c(=O)[nH]c(=O)c2[N+](=O)[O-])c1 | 10* | . | . | . | i | . | 34%* | i | i
O=C(c1ccccc1)N1CCN(Cc2ccccc2Br)CC1 | . | i | i | . | . | i | . | . | .
CCOC(=O)c1c(NC(=O)c2c(C(=O)O)cccc2[N+](=O)[O-])sc2c1CCCC2 | i | i | i | . | i | i | . | . | .
CC(=O)c1cccc(NC(=O)CSc2ncc(C(=O)Nc3ccccc3)c(=O)n2C)c1 | i | i | i | . | i | i | . | 39%* | i
Cc1sc2ncnc(SCC(=O)NC3CCCC3)c2c1C | i | i | i | . | i | i | . | . | .
COc1ccc(C(C(=O)NC2CCCCC2)N(C(=O)Cc2c[nH]c3ccccc23)c2ccccc2C)cc1OC (centres undefined) | i | i | i | 0.61 | i | i | i | i | i
CCOCCOC(=O)C(C)Oc1ccc(Oc2ncc(Cl)cc2Cl)cc1 (centres undefined) | i | i | i | -0.18 | i | i | . | . | .
CC(=O)OCCCNc1cc(Sc2nc3ccccc3s2)c2nonc2c1[N+](=O)[O-] | 4.7* | i | i | 0.47 | i | i | i | i | 113%*
Cc1ccc(CNC(=O)CCC(=O)Nc2nnc(C)s2)cc1 | i | i | i | . | i | i | . | . | .
CCCc1sc(N/N=C/c2ccccn2)nc1-c1ccc(Br)cc1 | i | i | i | . | i | i | . | i | i
Cc1nc2cc(C(=O)O)ccc2n1-c1ccccc1 | i | i | i | . | i | i | . | . | .
SMILES | RGS4 block | MrgX1 agonist | MrgX1 antagonist | Cl transport mod | RGS4 pot | MrgX1 PAM | RGS4 inh valid | RGS4 uninduced | M3R basal Ca ctr
CCCCn1c(N)c(N(CC(C)C)C(=O)c2ccc(OCc3c(C)noc3C)cc2)c(=O)[nH]c1=O | i | i | i | . | i | i | . | . | .
COC(=O)C1=C(CS(=O)(=O)c2ccccc2)NC(=O)NC1c1ccc(OC)c(OC)c1 (centres undefined) | i | i | i | . | i | i | i | i | i
CCOP(=O)(OCC)/C(C#N)=C/c1ccc([N+](=O)[O-])cc1 | 7.4* | i | i | 0.13 | i | i | 14%* | i | i
c1ccc(Nc2nc(N3CCCC3)nc(N3CCOCC3)n2)cc1 | i | i | i | . | i | i | i | i | i
O=C(/C=C/c1cccc([N+](=O)[O-])c1)c1cccs1 | 4.8* | 35* | i | 1.5 | i | i | i | i | i
Cc1c(N=Cc2ccncc2)c(=O)n(-c2ccccc2)n1C | i | i | i | . | i | i | . | . | .
Cc1ccc(-c2c(C(=O)N/N=C/c3ccc(OC(C)C)cc3)nnn2-c2nonc2N)cc1 | 9* | i | i | . | i | i | 28%* | 43%* | i
CCOc1ccc(-c2c(C(=O)N/N=C/c3ccc(OC(C)C)cc3)nnn2-c2nonc2N)cc1 | i | i | i | 0.03 | i | i | . | i | i
COc1cc(/C=C2\SC(=Nc3ccc(N4CCOCC4)cc3)N(C)C2=O)ccc1OC(C)C(=O)O (centres undefined) | 6.1* | i | i | 0.85 | i | i | 7.5%* | i | i
CCOc1cccc(-c2c(C(=O)N/N=C/c3ccc(C)s3)nnn2-c2nonc2N)c1 | i | i | i | . | i | i | . | i | i
CN1CCN(C(=O)c2cc(Br)cn2C)CC1 | i | i | i | . | i | i | . | . | .
Cc1cnc(=O)[nH]c1SCc1ccccc1F | i | i | i | . | i | i | . | . | .

Screens: PubChem BioAssay, several laboratories
